# High-throughput results (PubChem)
# Only some compounds are listed: those with a hit (about 1.4% of all), similar ones and a draw of the others.
# PKA-R1A act – activators of PKA-R1A complex. PKA-R1A dissociation, Cy5-IP20 fluorescence polarization; scaled: DMSO 0%, 113 µM cGMP 100%. activation, % at 11.4 µM. P00514+P68181. AID 504707. hit rate 0.083% among 340,000;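 active = percent activation above the mean of all tested compounds plus 3 SD, cut at about 19% in these data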;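 also: higher means more PKAc released from R1A so a rise in polarization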
# SR-BI HDL uptake – blocks mouse SR-BI lipid uptake from DiI-HDL. Q61009. ldlA[mSR-BI] CHO cells, DiI-HDL uptake fluorescence, 3 h. inhibition, % at 12.5 µM. hit rate 0.96% among 320,000. AID 488896;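 active = mean replicate inhibition of at least 70% and a set share of replicates each scoring 70 or more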;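 also: 0% = median of neutral control wells and 100% = median of positive control wells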
# Vif imaging – inhibitors of HIV Vif. inhibition, % at 7.49 µM. hit rate 0.35% among 340,000. HEK293T cells, Vif self-association by quenched fluorescence, imaging, 24 h; in the data active = inhibition above about 50%, passing the limit was not always enough
# PKA-R2B activ – PKA-R2B complex activation. AID 504700. activation, % at 11.4 µM. hit rate 0.079% among 340,000. PKA-R2B holoenzyme dissociation, Cy5-IP20 fluorescence polarization; R2B truncated from residue 108, S112A mutant; 0% DMSO only, 100% 113 µM cGMP;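 active = activation above a cutoff set at the mean over all compounds plus 3 SD, cut at about 18% in these data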;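 also: higher means more holoenzyme dissociation and a rise in polarization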
# Target sequence (P31323 whole entry, looked up, other chains not shown, the tested form may be a part): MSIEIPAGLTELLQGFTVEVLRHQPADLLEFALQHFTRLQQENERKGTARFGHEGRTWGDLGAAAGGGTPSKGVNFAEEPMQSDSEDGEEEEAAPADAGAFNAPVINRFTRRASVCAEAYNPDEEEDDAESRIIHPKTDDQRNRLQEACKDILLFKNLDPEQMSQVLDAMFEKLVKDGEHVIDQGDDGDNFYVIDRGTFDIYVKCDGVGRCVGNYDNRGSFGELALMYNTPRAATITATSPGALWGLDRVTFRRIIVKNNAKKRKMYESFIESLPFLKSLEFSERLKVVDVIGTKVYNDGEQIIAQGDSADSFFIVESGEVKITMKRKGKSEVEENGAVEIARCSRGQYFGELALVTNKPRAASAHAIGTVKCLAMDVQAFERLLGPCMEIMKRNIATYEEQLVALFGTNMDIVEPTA
# SR-BI uptake up – SR-BI HDL lipid transfer activation; CHO ldlA[mSR-BI] cells, DiI-HDL uptake fluorescence, 3 h; 100 = double the neutral-control signal; activation, % at 12.5 µM; hit rate 0.096% among 320,000; AID 504775;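 active = mean replicate activation of at least 60% and every replicate at or above 60%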;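 also: 0% = median plate neutral-control signal and 100% = twice that signal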
#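 Material: SR-BI-overexpressing, LDLR-lacking CHO cells | Dosing: Single compound concentration, delivered by pin transfer | Probe or stimulus: Labelled HDL, 10 µg/mL | Signal: Bottom-read cell fluorescence after medium removal, ex 550/em 595 nm | Schedule: 3 h, 37 °C | Evaluation: HDL uptake via cellular fluorescence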
# Numbers without * were called inactive; / = no result given.
SMILES,PKA-R1A act,SR-BI HDL uptake,Vif imaging,PKA-R2B activ,SR-BI uptake up
Cc1nc(SCC(=O)Nc2ccc(CN3CCCC3)cc2)c2c(C)c(C)sc2n1,2,8,12,-3,-8
CC(C)(C)c1ccc(OCc2ccc(C(=O)N/N=C/c3ccc(O)c(O)c3)cc2)cc1,-8,107*,3,5,-107
Cc1ccc(NC(=O)Cn2c(=O)oc3cc(S(=O)(=O)N4CCC(C)CC4)ccc32)cc1C,10,5,-17,-17,-5
CCOc1ccccc1Nc1nc(-c2sc(NC(=O)c3cccc(Cl)c3)nc2C)cs1,-5,104*,/,8,-104
COC(=O)Nc1ccc(OC)c(OC)c1,2,0,6,-1,0
CCOc1cc(C(=O)OCc2cc(=O)n3c(C)csc3n2)ccc1OC,-2,78*,25,-4,-78
COC(=O)c1[nH]c(=O)c2ccccc2c1OCc1ccccc1,-15,-200,1,8,200*
COc1ccc(C(=O)Nc2cccc([N+](=O)[O-])c2)cc1Br,-5,83*,74*,-8,-83
O=C(NC[C@H]1CCCO1)c1cccc2c1C(=O)c1ccc(-c3ccc(F)cc3OCc3ccccc3)cc1S2(=O)=O,-6,61,-4,-10,-61
CC[C@H](C)[C@@H](C(=O)NCCCCCCCCCCC(=O)N1CCN(C(=O)OC(C)(C)C)CC1)n1cc(CCCCCNC(=O)OC(C)(C)C)nn1,2,71*,-4,-16,-71
CCCCOc1ccc(C(=O)N2CCN(CC(=O)Nc3ccc(C)cc3)CC2)cc1OC,2,78*,2,-1,-78
CC1CCN(c2nc(-c3ccncc3)nc3ccccc23)CC1,12,80*,-20,-5,-80
O=C(NC(=S)NNC(=O)c1ccccc1O)c1ccc(F)cc1,6,125*,-3,-7,-125
CC1(c2ccc(Cl)cc2Cl)NC(=O)N(CC(=O)NCCC2=CCCCC2)C1=O (centres undefined),-9,/,-2,-3,/
COc1cccc(C(=O)OCC(=O)Nc2sc3c(c2C(N)=O)CCC3)c1O,-11,-8,-8,-3,8
COc1cccc(/C=N/NC(=O)c2ccc(N(C)S(=O)(=O)c3ccccc3)cc2)c1OC,-11,83*,0,-8,-83
Cc1c(NC(=O)COC(=O)CSc2ccc(C(N)=O)cc2[N+](=O)[O-])c(=O)n(-c2ccccc2)n1C,-4,-33,8,-8,33
NC(=O)C1=C(N=C2CCCCC2)CCCC1,-1,3,65*,1,-3
CCN(C(=O)CN1CCCCC1C)c1c(N)n(Cc2ccccc2)c(=O)[nH]c1=O (centres undefined),-12,-23,13,-7,23
COc1cc(NC(=O)COc2cccc3c2OC(C)(C)C3)cc(OC)c1OC,-19,88*,21,7,-88
COc1cc(Cl)cc(C2NC(=S)NC(c3ccccc3)=C2C(C)=O)c1OCC(=O)O (centres undefined),-1,-2,4,-3,2
CCN(CC)S(=O)(=O)c1ccc(N2CCCC2)c(NC(=O)CN2C(=O)NC3(CCCC3)C2=O)c1,0,1,-4,18,-1
CC1(C)CCC(=NNC(N)=S)CC1,-10,61,5,-17,-61
COc1cccc(NC(=O)CN2C(=O)CSc3ccc(S(=O)(=O)N4CCCCC4)cc32)c1,5,-11,-3,5,11
CC1(C)CC(=O)N(c2ccc(C#N)cc2)C(=O)C1,1,-8,-2,4,8
SMILES,PKA-R1A act,SR-BI HDL uptake,Vif imaging,PKA-R2B activ,SR-BI uptake up
Cc1ccc(-c2c(C(=O)N/N=C/c3c[nH]c4ccccc34)nnn2-c2nonc2N)cc1,-5,85*,-2,-1,-85
O=C(c1ccc(S(=O)(=O)NCc2ccco2)cc1)N1CCCC1,6,-1,5,-12,1
Cc1cc(S(=O)(=O)N2CCCCCC2)c(Cl)cc1Cl,-13,1,-8,1,-1
COCc1nnc(NC(=O)C2CC(=O)N(CCc3ccc(F)cc3)C2)s1 (centres undefined),-12,/,-1,-1,/
Cc1cccnc1C1=NOC(Cc2ccccc2)C(=O)N1Cc1ccccc1F (centres undefined),/,/,2,/,/
COc1cc(OC)cc(-c2c(-c3cccs3)c3cc(-c4ccc5c(c4)OCCO5)ccc3n2C)c1,6,78*,-2,6,-78
O=C(Nc1ccc(NC(=O)c2cccs2)cc1)c1ccc2c(c1)OCCO2,5,/,-3,3,/
O=C(NCc1cccnc1)c1cc(C(=O)NCc2cccnc2)cc([N+](=O)[O-])c1,0,/,1,-3,/
COc1ccc(NCC(=O)Nc2ccc(C#N)cc2)cc1Cl,-8,95*,-2,-2,-95
O=C(CCCOc1ccc(Br)cc1)NNC(=O)c1ccncc1,-2,-23,67*,10,23
CC(C)(C)c1ccc(OCCCC(=O)NNC(=O)c2ccccc2O)cc1,6,120*,1,-19,-120
COc1cc(OC)cc(-c2c(-c3cccs3)c3cc(-c4ccc5cc[nH]c5c4)ccc3n2C)c1,3,109*,-10,0,-109
O=C(c1ccccc1)N1CCOC12CCN(c1ncc(C(F)(F)F)cc1Cl)CC2,-12,-6,-12,-12,6
O=C(N[C@@H]1C/C=C\C[C@H](CC(=O)N(CCO)Cc2ccccc2)C(=O)N[C@@H](Cc2ccccc2)COC1=O)OCC1c2ccccc2-c2ccccc21,5,46,-4,-6,-46
CN(C)C(=O)N1CCN(C(=O)N2CCOCC2)CC1,2,-75,0,-3,75*
CC(C)C(=O)N1CCN(c2ccccc2NC(=S)NC(=O)c2ccco2)CC1,-1,81*,-10,6,-81
CN(C)NC1=CC(=[N+]2CCCC2)CC(C)(C)C1,13,10,9,6,-10
Cc1ccc(Nc2nc(N)nc(CSc3ncccn3)n2)cc1,5,7,-7,-11,-7
CCn1cc(C(=O)O)c(=O)c2cnc(N3CCN(C(=S)Nc4ccccc4C(F)(F)F)CC3)nc21,5,/,/,-7,/
CCC1Oc2ccc(C)cc2N(CC(=O)NC2CCCCC2)C1=O (centres undefined),6,89*,1,3,-89
CC1=Nc2cc(C(=O)N3CCCC3)ccc2Sc2c(C)ccc(C)c21,4,-10,-1,-6,10
CCCCC(=O)Nc1nc(C)c(-c2csc(Nc3cc(OC)ccc3OC)n2)s1,0,83*,-6,-17,-83
